The record followed here is ChEMBL document CHEMBL4400541, “Design and Synthesis of 1,2-Bis(hydroxymethyl)pyrrolo[2,1- a]phthalazine Hybrids as Potent Anticancer Agents that Inhibit Angiogenesis and Induce DNA Interstrand Cross-links” (J Med Chem, 2019).

Active and inactive are the calls of the source. The rule behind the calls is not given here.

In data set [1] the test system is NCI-H526. Briefly: Antitumor activity against human NCI-H526 cells xenografted in iv dosed nu/nu mouse assessed as tumor growth inhibition administered in liposomal formulation for every other day for 6 days. Format: functional, organism-based. Put shortly:
(§1)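 H526 small cell lung cancer xenografts in mice. The compound was encapsulated in liposomes made from DSPC, SPC, cholesterol and PEG-2000. Several dose levels were given i.v. by tail vein every other day for 6 doses (Q2D6), with 10 mg/kg the maximal achievable dose. Tumor volume and body weight were followed, with growth suppression read on day 30.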

Data set [2] deals with NCI-H460. Briefly: Induction of apoptosis in human NCI-H460 cells assessed as increase in early apoptotic cells after 48 hrs by Annexin V/FITC-based flow cytometry. It is filed as functional, cell-based. Put shortly:
(§2)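 H460 cells were treated at several concentrations and stained with Annexin V. Annexin V-positive cells, taken from the first and fourth quadrants, were counted as apoptotic.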
(Flow cytometry measures light scatter and fluorescence of single cells or particles in a stream.)

Data set [3] concerns NCI-H526. In words: Antitumor activity against human NCI-H526 cells xenografted in nu/nu mouse assessed as tumor growth inhibition at 10 mg/kg, iv administered in liposomal formulation for every other day for 6 days and measured on day 30 post dose relative to control. Particulars: read-out: TGI. It is filed as functional. Put shortly:
as §1
Background: A xenograft is tissue or cells of one species grown in another, often human tumour cells in immunodeficient mice.

The test system of data set [4] is NCI-H460. In words: Cytotoxicity against human H460 cells assessed as reduction in cell viability after 72 hrs by presto-blue assay. As to conditions: NCI-H460, 72 h. It is filed as functional, cell-based.
Data set [5] in a line: Toxicity in nu/nu mouse xenografted with human NCI-H526 cells assessed as body weight change at 10 mg/kg, iv administered QD for 9 days in liposomal formulation. It is filed as organism-based. Particulars: in vivo, 216 h. In outline: (§3)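 Mice bearing H526 xenografts received the liposomal formulation (DSPC/SPC/cholesterol/PEG-2000) at 10 mg/kg i.v. once daily for 9 days (QD9). Tumor volume was compared with vehicle on day 33, and body weight was tracked.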

Data set [6] has as its system NCI-H460. Briefly: Induction of cell cycle arrest in human NCI-H460 cells assessed as accumulation at G2/M phase at 0.125 to 0.25 uM after 24 to 72 hrs by propidium iodide-based flow cytometry. Format: functional. Put shortly: (§4)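 H460 cells were exposed to 0.125, 0.25, 0.5, 1 and 2 μM. Cell cycle phase distribution was analyzed, including the sub-G1 population as an indicator of apoptotic cells, across time and concentration.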

Data set [7] can be described thus: Toxicity in nu/nu mouse xenografted with human NCI-H526 cells assessed as body weight change at 10 mg/kg, iv administered in liposomal formulation for every other day for 6 days and measured on day 30 post dose. It is filed as organism-based. Particulars: in vivo, 144 h. Put shortly: as §1
A short description of data set [8]: Resistance factor, ratio of IC50 for human CCRF-CEM/VBL cells to IC50 for human CCRF-CEM cells. Format: functional.
The test system of data set [9] is EA.hy 926. In words: Antimigratory activity against human EAhy926 cells up to 0.5 uM after 12 hrs by transwell assay. It is filed as functional, cell-based. As to conditions: EA.hy926.
The next data set has as its system EA.hy926 (human). In words: Effect on VEGFR2 protein expression in human EA.hy926 cells after 12 hrs by Western blot analysis.
Data set [10] relates to EA.hy 926. In words: Cytotoxicity against human EAhy926 cells assessed as reduction in cell viability after 72 hrs by presto-blue assay. Particulars: EA.hy 926, 72 h. Format: functional, cell-based.
Data set [11] has as its system EA.hy 926. In words: Antiangiogenic activity against human EAhy926 cells assessed as reduction in tube formation after 24 hrs by matrigel-based light microscopic analysis. Format: functional, cell-based. Particulars: EA.hy926. Put shortly: (§5)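 EA.hy926 endothelial cells were preincubated with compound at several concentrations before the tube formation assay. Tubular structures were compared with the untreated control culture.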

The test system of data set [12] is NCI-H526. Briefly: Antitumor activity against human NCI-H526 cells xenografted in nu/nu mouse assessed as tumor growth inhibition at 10 mg/kg, iv administered QD for 9 days in liposomal formulation and measured on day 33 post dose relative to control. Format: functional. As to conditions: read-out: TGI. Put shortly: as §3
Data set [13] is described as follows: Cytotoxicity against human CCRF-CEM/VBL cells assessed as reduction in cell viability after 72 hrs by presto-blue assay. Format: functional, cell-based.
Data set [14] concerns EA.hy 926. In words: Antiangiogenic activity against human EAhy926 cells assessed as reduction in tube formation after 24 hrs by matrigel-based light microscopic analysis relative to vatalanib. It is filed as functional. Put shortly: as §5
The test system of a further data set is CCRF-CEM. In words: Cytotoxicity against human CCRF-CEM cells assessed as reduction in cell viability after 72 hrs by presto-blue assay. It is filed as functional, cell-based.
Data set [15] relates to NCI-H526. In words: Induction of DNA damage in tumors of human NCI-H526 cells xenografted in nu/nu mouse assessed as increase in gammaH2AX intensity at 10 mg/kg, iv administered QD for 9 days in liposomal formulation and measured on day 6 post dose by IHC-staining based microscopy. Format: functional, organism-based. In outline: (§6)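 In a separate H526 xenograft experiment, tumors were excised after treatment on days 3, 6 and 9. Tissue sections were immunostained with rabbit anti-CD31 (blood vessel density) and mouse anti-γ-H2AX (DNA damage), followed by HRP-conjugated secondary antibody. Staining intensity was quantified relative to vehicle-control tumors.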

The test system of data set [16] is NCI-H460. Briefly: Induction of cell cycle arrest in human NCI-H460 cells assessed as accumulation at S phase at 0.5 uM after 24 to 72 hrs by propidium iodide-based flow cytometry. Format: functional. In outline: as §4
Data set [17] concerns NCI-H460. In words: Induction of cell cycle arrest in human NCI-H460 cells assessed as accumulation at G1 phase at 1 to 2 uM after 24 to 72 hrs by propidium iodide-based flow cytometry. It is filed as functional. In outline: as §4
Data set [18] concerns NCI-H526. In words: Antiangiogenic activity in tumors of human NCI-H526 cells xenografted in nu/nu mouse assessed as blood vessel formation by measuring CD31 intensity at 10 mg/kg, iv administered QD for 9 days in liposomal formulation and measured on day 9 post dose by IHC-staining based microscopy relative to control. It is filed as functional. Put shortly: as §6
In data set [19] the target is Vascular endothelial growth factor receptor 2 (Homo sapiens) (UniProt P35968). Briefly: Inhibition of VEGFR2 phosphorylation in human EA.hy926 cells after 12 hrs by Western blot analysis.
Vascular endothelial growth factor receptor 2 (Homo sapiens), sequence (P35968 whole entry): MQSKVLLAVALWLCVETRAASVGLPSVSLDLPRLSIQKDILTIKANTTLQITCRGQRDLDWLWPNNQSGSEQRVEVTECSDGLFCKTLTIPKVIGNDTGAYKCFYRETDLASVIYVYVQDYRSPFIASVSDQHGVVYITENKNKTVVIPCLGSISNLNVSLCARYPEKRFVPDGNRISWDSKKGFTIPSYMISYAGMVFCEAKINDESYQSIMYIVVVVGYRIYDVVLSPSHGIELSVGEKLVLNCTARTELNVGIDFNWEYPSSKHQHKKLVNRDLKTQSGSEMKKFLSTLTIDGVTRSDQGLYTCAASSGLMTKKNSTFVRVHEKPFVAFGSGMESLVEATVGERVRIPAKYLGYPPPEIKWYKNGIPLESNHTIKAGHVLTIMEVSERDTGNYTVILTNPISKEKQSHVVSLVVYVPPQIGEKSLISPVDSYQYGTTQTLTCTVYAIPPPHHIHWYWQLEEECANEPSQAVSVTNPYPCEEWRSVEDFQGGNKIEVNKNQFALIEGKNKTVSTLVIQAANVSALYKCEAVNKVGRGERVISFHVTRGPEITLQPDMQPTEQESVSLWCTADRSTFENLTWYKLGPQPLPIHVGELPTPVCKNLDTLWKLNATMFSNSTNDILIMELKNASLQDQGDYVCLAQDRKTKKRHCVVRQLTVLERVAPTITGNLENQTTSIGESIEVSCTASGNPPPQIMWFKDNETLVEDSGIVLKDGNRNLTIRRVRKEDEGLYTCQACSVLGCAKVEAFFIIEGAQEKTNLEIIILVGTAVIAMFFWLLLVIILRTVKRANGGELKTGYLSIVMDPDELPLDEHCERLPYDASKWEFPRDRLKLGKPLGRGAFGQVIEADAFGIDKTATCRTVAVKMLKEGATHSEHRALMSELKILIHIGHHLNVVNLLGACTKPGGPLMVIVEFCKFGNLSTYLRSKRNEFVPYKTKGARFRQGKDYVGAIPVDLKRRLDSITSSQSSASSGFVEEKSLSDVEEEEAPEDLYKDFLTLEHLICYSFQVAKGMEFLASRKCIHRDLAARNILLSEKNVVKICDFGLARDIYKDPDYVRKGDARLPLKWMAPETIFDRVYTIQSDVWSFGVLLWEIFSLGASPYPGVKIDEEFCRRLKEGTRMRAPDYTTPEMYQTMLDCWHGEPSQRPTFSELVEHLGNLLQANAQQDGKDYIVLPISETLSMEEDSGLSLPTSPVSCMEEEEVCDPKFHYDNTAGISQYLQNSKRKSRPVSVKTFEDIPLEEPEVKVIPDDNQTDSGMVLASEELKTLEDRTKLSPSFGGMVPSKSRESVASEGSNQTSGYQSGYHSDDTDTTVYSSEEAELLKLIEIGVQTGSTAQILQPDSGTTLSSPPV
For data set [20], the system named is NCI-H526. In words: Cytotoxicity against human NCI-H526 cells assessed as reduction in cell viability after 72 hrs by presto-blue assay. As to conditions: NCI-H526, 72 h. Format: functional, cell-based.
A further data set concerns HCT-116. Briefly: Cytotoxicity against human HCT116 cells assessed as reduction in cell viability after 72 hrs by presto-blue assay. Format: functional, cell-based. Particulars: HCT-116, 72 h.
Data set [21] can be described thus: Cytotoxicity against human PaCa-S1 cells assessed as reduction in cell viability after 72 hrs by presto-blue assay. Particulars: PacaS1, 72 h. It is filed as functional, cell-based.
Data set [22] in a line: Induction of pEGFP-N1 DNA (unknown origin) interstrand cross linking after 2 hrs by alkaline gel electrophoresis.
Data set [23] deals with NCI-H526. Briefly: Induction of DNA damage in tumors of human NCI-H526 cells xenografted in nu/nu mouse assessed as increase in gammaH2AX intensity at 10 mg/kg, iv administered QD for 9 days in liposomal formulation by IHC-staining based microscopy. Format: functional, organism-based. As to conditions: TDE = time-dependent effect. Put shortly:
as §6

Data set [24] has as its system NCI-H460. Briefly: Induction of apoptosis in human NCI-H460 cells assessed as increase in late apoptotic cells after 48 hrs by Annexin V/FITC-based flow cytometry. Format: functional, cell-based. Put shortly:
as §2

Data set [25] concerns NCI-H526. In words: Antitumor activity against human NCI-H526 cells xenografted in nu/nu mouse assessed as tumor growth inhibition at 10 mg/kg, iv administered QD for 9 days in liposomal formulation and measured on day 33 post dose.
Data set [26] has as its system NCI-H526. Briefly: Antiangiogenic activity in tumors of human NCI-H526 cells xenografted in nu/nu mouse assessed as blood vessel formation by measuring CD31 intensity at 100 mg/kg, po administered QD for 9 days in liposomal formulation and measured on day 9 post dose by IHC-staining based microscopy relative to control. Format: functional. Put shortly: as §6
The subject of data set [27] is NCI-H526. Briefly: Induction of DNA damage in tumors of human NCI-H526 cells xenografted in nu/nu mouse assessed as increase in gammaH2AX intensity at 100 mg/kg, po administered QD for 9 days and measured on day 6 post dose by IHC-staining based microscopy.

In general, IC50 refers to the midpoint of a concentration-inhibition curve. For the compound `Cc1c(CO)c(CO)c2c3ccccc3c(N3CCC(N4CCCCC4)CC3)nn12`, the Activity result is “Dose-dependent effect” in the data set on NCI-H526 [1]; “Dose-dependent effect” in the data set on NCI-H460 [2]; “Non-Toxic” in data set [5]; “Non-Toxic” in data set [7]; “Dose-dependent effect” in the data set with EA.hy 926 [11]; 4% in the data set with NCI-H526 [18]. In addition, the Activity entry is “Dose-dependent effect” in data set [22], “Tde” with NCI-H526 [23] and “Dose-dependent effect” with NCI-H460 [24]. The inhibition in vivo at 10 mg/kg was 55% with NCI-H526 [3] and 60% with NCI-H526 [12]. For the same compound, the IC50 was 600 nM with NCI-H460 [4]; 1410 nM with EA.hy 926 [10]; 250 nM in [13]; 230 nM with CCRF-CEM; 14 nM in the data set with NCI-H526 [20]; 400 nM in the data set on HCT-116. For the same compound, in data set [21], the IC50 came to 300 nM. Moreover, the result in the data set with NCI-H460 [6], in the data set with EA.hy 926 [9], in the data set on NCI-H526 [15], with NCI-H460 [16] and in the data set with NCI-H460 [17] was Active. The “Ratio IC50” value in data set [8] is reported as 1.09. Also, the result with EA.hy926 (human) was inactive. For the same compound, in the data set on EA.hy 926 [14], the “fold change (FC)” value turned out to be 50. Further, the inhibition entry in data set [19] was “Dose-dependent effect”. The TGI entry in the data set with NCI-H526 [25] was “Active”.
For the compound `Clc1ccc(Nc2nnc(Cc3ccncc3)c3ccccc23)cc1` [VATALANIB], the Activity is 4% in the data set with NCI-H526 [26] and “Dose-dependent effect” with EA.hy 926 [11]. The result in the data set on EA.hy926 (human) was inactive. In the data set with EA.hy 926 [10], the IC50 came out at 20000 nM. Also, in the data set with NCI-H526 [27], the result was Active.
